These results are taken from ChEMBL document CHEMBL1153743, “Pyrrolidinones from the ascomycete fungus Albonectria rigidiuscula” (J Nat Prod, 2009).

Activity calls are given as the source filed them. The rule behind the calls is not given here.

What all share (type): functional, cell-based
The subject of experiment [1] is HeLa. Nature of the experiment: Cytotoxicity against human HeLa cells at 120 uM after 48 hrs by MTT assay. The essentials: (§1)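 HeLa cells seeded at 10^4 per well and left to attach overnight. Cells were exposed for 4 h at 37 °C and 5% CO2 to serial dilutions or a single 120 µM level, made from 10 mg/mL DMSO stocks, or to 0.2% DMSO medium. They then grew 48 h in fresh DMEM. MTT (0.5 mg/mL) was added for 3 h in the dark, formazan was dissolved in DMSO, and A540 was read. Run in triplicate; IC50 reported.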

Experiment [2] relates to MCF7. Nature of the experiment: Cytotoxicity against human MCF7 cells after 48 hrs by MTT assay. The following applies: MCF7, 48 h.
Experiment [3] relates to HeLa. Briefly: Cytotoxicity against human HeLa cells after 48 hrs by MTT assay. The essentials: as §1
Experiment [4] concerns MCF7. Nature of the experiment: Cytotoxicity against human MCF7 cells at 120 uM after 48 hrs by MTT assay.

With `CN1C(=O)[C@@](C)(O)C(=O)[C@@H]1Cc1ccc2c(c1)CC(C(C)(C)O)O2` (stereo partly drawn), the result in the experiment with HeLa [1] and in the experiment on MCF7 [4] was inactive. Moreover, the IC50 with MCF7 [2] and in the experiment on HeLa [3] was above 120 µM each time.
For the compound `CN1C(=O)[C@@](C)(O)[C@@H](O)[C@@H]1Cc1ccc2c(c1)CC(C(C)(C)O)O2` (stereo partly drawn), the outcome in the experiment with HeLa [1] and in the experiment with MCF7 [4] was inactive. Moreover, the IC50 with MCF7 [2] and with HeLa [3] was above 120 µM each time.
In the case of `CN1C(=O)[C@@](C)(O)[C@@H](O)[C@@H]1Cc1ccc(O)cc1`, the half-inhibitory concentration (IC50) with MCF7 [2] and with HeLa [3] was 95.6 µM in each case.
Turning to `O=c1[nH]cc(F)c(=O)[nH]1` [FLUOROURACIL], the 50% inhibitory concentration (IC50) in the experiment with HeLa [3] worked out at 10 µM.
Turning to `CN1C(=O)[C@@](C)(O)C(=O)[C@@H]1Cc1ccc(O)cc1`, the values for the half-inhibitory concentration (IC50) with MCF7 [2] and in the experiment with HeLa [3] were 100 µM and 48.2 µM, respectively.
